From ChEMBL document CHEMBL1126958, “Quinolinecarboxylic acids. 3. Synthesis and antibacterial evaluation of 2-substituted-7-oxo-2,3-dihydro-7H-pyrido[1,2,3-de] [1,4]benzothiazine-6-carboxylic acids related to rufloxacin” (J Med Chem, 1993)
Converted amounts (≈) assume the structure as drawn.

system: Enterobacter cloacae; assay: Minimal inhibitory concentration against Enterobacter cloacae OMNFI174 strain; assay type: functional
In short: (§1)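 Agar dilution on TSA agar; compounds added by 2-fold dilution to melted medium at 50 °C just before pouring. Organisms stored at –80 °C, diluted in peptonated water to 1–2 × 10^7 CFU, applied with multipoint inoculator. MIC = lowest concentration preventing visible growth after 24 h at 35 °C.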

MIC	SMILES
1 µg/mL (≈ 2.55 µM)	CC1Cn2cc(C(=O)O)c(=O)c3cc(F)c(N4CCN(C=O)CC4)c(c32)S1 (stereo not drawn)
8 µg/mL (≈ 15.3 µM)	CC1Cn2cc(C(=O)O)c(=O)c3cc(F)c(N4CCN(S(=O)(=O)c5ccc(F)cc5)CC4)c(c32)S1 (stereo not drawn)
> 64 µg/mL	CC1Cn2cc(C(=O)O)c(=O)c3cc(F)c(N4CCN(Cc5cccc(F)c5)CC4)c(c32)S1 (stereo not drawn)
16 µg/mL (≈ 45.9 µM)	CC1Cn2cc(C(=O)O)c(=O)c3cc(F)c(N4CCCC4)c(c32)S1 (stereo not drawn)
> 64 µg/mL	CC1Cn2cc(C(=O)O)c(=O)c3cc(F)c(N4CCN(Cc5ccc(F)cc5F)CC4)c(c32)S1 (stereo not drawn)
16 µg/mL (≈ 46.3 µM)	CC1Cn2cc(C(=O)O)c(=O)c3cc(F)c(-n4ccnc4)c(c32)S1 (stereo not drawn)

system: Klebsiella pneumoniae; assay: Minimal inhibitory concentration against Klebsiella pneumoniae ATCC 10031 strain; assay type: functional; in short: as §1

MIC	SMILES
0.5 µg/mL (≈ 1.28 µM)	CC1Cn2cc(C(=O)O)c(=O)c3cc(F)c(N4CCN(C=O)CC4)c(c32)S1 (stereo not drawn)
1 µg/mL (≈ 1.92 µM)	CC1Cn2cc(C(=O)O)c(=O)c3cc(F)c(N4CCN(S(=O)(=O)c5ccc(F)cc5)CC4)c(c32)S1 (stereo not drawn)
> 64 µg/mL	CC1Cn2cc(C(=O)O)c(=O)c3cc(F)c(N4CCN(Cc5cccc(F)c5)CC4)c(c32)S1 (stereo not drawn)
2 µg/mL (≈ 5.74 µM)	CC1Cn2cc(C(=O)O)c(=O)c3cc(F)c(N4CCCC4)c(c32)S1 (stereo not drawn)
> 64 µg/mL	CC1Cn2cc(C(=O)O)c(=O)c3cc(F)c(N4CCN(Cc5ccc(F)cc5F)CC4)c(c32)S1 (stereo not drawn)
0.25 µg/mL (≈ 0.724 µM)	CC1Cn2cc(C(=O)O)c(=O)c3cc(F)c(-n4ccnc4)c(c32)S1 (stereo not drawn)

system: Enterococcus faecalis; assay: Minimal inhibitory concentration against Streptococcus faecalis LEP strain; assay type: functional; in short: as §1

MIC	SMILES
64 µg/mL (≈ 164 µM)	CC1Cn2cc(C(=O)O)c(=O)c3cc(F)c(N4CCN(C=O)CC4)c(c32)S1 (stereo not drawn)
16 µg/mL (≈ 30.7 µM)	CC1Cn2cc(C(=O)O)c(=O)c3cc(F)c(N4CCN(S(=O)(=O)c5ccc(F)cc5)CC4)c(c32)S1 (stereo not drawn)
> 64 µg/mL	CC1Cn2cc(C(=O)O)c(=O)c3cc(F)c(N4CCN(Cc5cccc(F)c5)CC4)c(c32)S1 (stereo not drawn)
32 µg/mL (≈ 91.8 µM)	CC1Cn2cc(C(=O)O)c(=O)c3cc(F)c(N4CCCC4)c(c32)S1 (stereo not drawn)
64 µg/mL (≈ 131 µM)	CC1Cn2cc(C(=O)O)c(=O)c3cc(F)c(N4CCN(Cc5ccc(F)cc5F)CC4)c(c32)S1 (stereo not drawn)
32 µg/mL (≈ 92.7 µM)	CC1Cn2cc(C(=O)O)c(=O)c3cc(F)c(-n4ccnc4)c(c32)S1 (stereo not drawn)

system: not listed separately; assay: Minimal inhibitory concentration against Shigella enteritidis strain; assay type: functional; in short: as §1

MIC	SMILES
1 µg/mL (≈ 2.55 µM)	CC1Cn2cc(C(=O)O)c(=O)c3cc(F)c(N4CCN(C=O)CC4)c(c32)S1 (stereo not drawn)
8 µg/mL (≈ 15.3 µM)	CC1Cn2cc(C(=O)O)c(=O)c3cc(F)c(N4CCN(S(=O)(=O)c5ccc(F)cc5)CC4)c(c32)S1 (stereo not drawn)
> 64 µg/mL	CC1Cn2cc(C(=O)O)c(=O)c3cc(F)c(N4CCN(Cc5cccc(F)c5)CC4)c(c32)S1 (stereo not drawn)
16 µg/mL (≈ 45.9 µM)	CC1Cn2cc(C(=O)O)c(=O)c3cc(F)c(N4CCCC4)c(c32)S1 (stereo not drawn)
> 64 µg/mL	CC1Cn2cc(C(=O)O)c(=O)c3cc(F)c(N4CCN(Cc5ccc(F)cc5F)CC4)c(c32)S1 (stereo not drawn)
4 µg/mL (≈ 11.6 µM)	CC1Cn2cc(C(=O)O)c(=O)c3cc(F)c(-n4ccnc4)c(c32)S1 (stereo not drawn)

system: Proteus vulgaris; assay: Minimal inhibitory concentration against Proteus vulgaris CNUR6 strain; assay type: functional; in short: as §1

MIC	SMILES
64 µg/mL (≈ 164 µM)	CC1Cn2cc(C(=O)O)c(=O)c3cc(F)c(N4CCN(C=O)CC4)c(c32)S1 (stereo not drawn)
> 64 µg/mL	CC1Cn2cc(C(=O)O)c(=O)c3cc(F)c(N4CCN(S(=O)(=O)c5ccc(F)cc5)CC4)c(c32)S1 (stereo not drawn)
> 64 µg/mL	CC1Cn2cc(C(=O)O)c(=O)c3cc(F)c(N4CCN(Cc5cccc(F)c5)CC4)c(c32)S1 (stereo not drawn)
> 64 µg/mL	CC1Cn2cc(C(=O)O)c(=O)c3cc(F)c(N4CCCC4)c(c32)S1 (stereo not drawn)
> 64 µg/mL	CC1Cn2cc(C(=O)O)c(=O)c3cc(F)c(N4CCN(Cc5ccc(F)cc5F)CC4)c(c32)S1 (stereo not drawn)
> 64 µg/mL	CC1Cn2cc(C(=O)O)c(=O)c3cc(F)c(-n4ccnc4)c(c32)S1 (stereo not drawn)

system: Pseudomonas aeruginosa; assay: Minimal inhibitory concentration against Pseudomonas aeruginosa ATCC 9027 strain; assay type: functional; in short: as §1

MIC	SMILES
32 µg/mL (≈ 81.8 µM)	CC1Cn2cc(C(=O)O)c(=O)c3cc(F)c(N4CCN(C=O)CC4)c(c32)S1 (stereo not drawn)
> 64 µg/mL	CC1Cn2cc(C(=O)O)c(=O)c3cc(F)c(N4CCN(S(=O)(=O)c5ccc(F)cc5)CC4)c(c32)S1 (stereo not drawn)
> 64 µg/mL	CC1Cn2cc(C(=O)O)c(=O)c3cc(F)c(N4CCN(Cc5cccc(F)c5)CC4)c(c32)S1 (stereo not drawn)
> 64 µg/mL	CC1Cn2cc(C(=O)O)c(=O)c3cc(F)c(N4CCCC4)c(c32)S1 (stereo not drawn)
> 64 µg/mL	CC1Cn2cc(C(=O)O)c(=O)c3cc(F)c(N4CCN(Cc5ccc(F)cc5F)CC4)c(c32)S1 (stereo not drawn)
64 µg/mL (≈ 185 µM)	CC1Cn2cc(C(=O)O)c(=O)c3cc(F)c(-n4ccnc4)c(c32)S1 (stereo not drawn)

system: Staphylococcus aureus; assay: Minimal inhibitory concentration against […] aureus ATCC 6538 strain; assay type: functional; in short: as §1

MIC	SMILES
16 µg/mL (≈ 40.9 µM)	CC1Cn2cc(C(=O)O)c(=O)c3cc(F)c(N4CCN(C=O)CC4)c(c32)S1 (stereo not drawn)
4 µg/mL (≈ 7.67 µM)	CC1Cn2cc(C(=O)O)c(=O)c3cc(F)c(N4CCN(S(=O)(=O)c5ccc(F)cc5)CC4)c(c32)S1 (stereo not drawn)
32 µg/mL (≈ 67.9 µM)	CC1Cn2cc(C(=O)O)c(=O)c3cc(F)c(N4CCN(Cc5cccc(F)c5)CC4)c(c32)S1 (stereo not drawn)
2 µg/mL (≈ 5.74 µM)	CC1Cn2cc(C(=O)O)c(=O)c3cc(F)c(N4CCCC4)c(c32)S1 (stereo not drawn)
32 µg/mL (≈ 65.4 µM)	CC1Cn2cc(C(=O)O)c(=O)c3cc(F)c(N4CCN(Cc5ccc(F)cc5F)CC4)c(c32)S1 (stereo not drawn)
16 µg/mL (≈ 46.3 µM)	CC1Cn2cc(C(=O)O)c(=O)c3cc(F)c(-n4ccnc4)c(c32)S1 (stereo not drawn)

system: Escherichia coli; assay: Minimal inhibitory concentration against Escherichia coli ISF 432 strain; assay type: functional; in short: as §1

MIC	SMILES
0.5 µg/mL (≈ 1.28 µM)	CC1Cn2cc(C(=O)O)c(=O)c3cc(F)c(N4CCN(C=O)CC4)c(c32)S1 (stereo not drawn)
2 µg/mL (≈ 3.83 µM)	CC1Cn2cc(C(=O)O)c(=O)c3cc(F)c(N4CCN(S(=O)(=O)c5ccc(F)cc5)CC4)c(c32)S1 (stereo not drawn)
16 µg/mL (≈ 33.9 µM)	CC1Cn2cc(C(=O)O)c(=O)c3cc(F)c(N4CCN(Cc5cccc(F)c5)CC4)c(c32)S1 (stereo not drawn)
0.25 µg/mL (≈ 0.718 µM)	CC1Cn2cc(C(=O)O)c(=O)c3cc(F)c(N4CCCC4)c(c32)S1 (stereo not drawn)
8 µg/mL (≈ 16.3 µM)	CC1Cn2cc(C(=O)O)c(=O)c3cc(F)c(N4CCN(Cc5ccc(F)cc5F)CC4)c(c32)S1 (stereo not drawn)
0.12 µg/mL (≈ 0.347 µM)	CC1Cn2cc(C(=O)O)c(=O)c3cc(F)c(-n4ccnc4)c(c32)S1 (stereo not drawn)
